Results on five compounds are retold here after ChEMBL document CHEMBL5236609, “Optimization of 1,2,4-Triazole-3-thiones toward Broad-Spectrum Metallo-β-lactamase Inhibitors Showing Potent Synergistic Activity on VIM- and NDM-1-Producing Clinical Isolates” (J Med Chem, 2022).

Data set [1] can be described thus: Inhibition of bacterial VIM-2 (unknown origin) expressed in Escherichia coli EXPRESS BL21(DE3) assessed as inhibition constant by measuring rate of substrate hydrolysis by UV-visible spectrophotometry. Also on record: species or system Bacteria. An outline of the steps:
(§1)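 Reporter-substrate assay with purified MBL (1–70 nM final) in 50 mM HEPES pH 7.5 at 30 °C. […] Inhibitor 0.5–1000 μM final. Ki derived from the v0/vi vs [I] slope assuming competitive inhibition, or from a Dixon plot. Ki given when inhibition >70%, otherwise % inhibition at 100 μM. Triplicate.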

Data set [2] can be described thus: Inhibition of bacterial IMP-1 (unknown origin) expressed in Escherichia coli EXPRESS BL21(DE3) assessed as inhibition constant by measuring rate of substrate hydrolysis by UV-visible spectrophotometry. Also on record: species or system Bacteria. A digest of the protocol: as §1
The test system of data set [3] is Klebsiella pneumoniae. In words: Antimicrobial activity against blaVIM-1-producing multidrug-resistant Klebsiella pneumoniae K47-25 clinical isolate assessed as meropenem MIC at 32 ug/ml by broth microdilution method (reference value: […] ug/ml). In kind it is functional. Conditions: dose 32 µg/ml. A digest of the protocol:
(§2)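 Inoculum was 5×10^4 CFU/well. Each inhibitor was present at a fixed 32 μg/mL, and MICs were also taken without inhibitor.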
(In general: Broth dilution looks for growth in wells or tubes with falling amounts of substance.)

Data set [4] concerns Klebsiella pneumoniae. Description: Antimicrobial activity against blaVIM-4-producing multidrug-resistant Klebsiella pneumoniae VA-416/02 clinical isolate assessed as meropenem MIC at 32 ug/ml by broth microdilution method (reference value: […] ug/ml). Format: functional. Particulars: dose 32 µg/ml. An outline of the steps: as §2
The nature of data set [5]: Cytotoxicity against human HeLa cells assessed as LDH release incubated for 24 hrs by membrane integrity assay. In kind it is toxicity, cell-based. An outline of the steps:
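HeLa cells (20,000/well) exposed to compound up to 250 μM for 24 h at 37 °C, 5% CO2 in DMEM with 10% FBS, 4.5 mg/mL glucose and 2 mM L-glutamine. LDH release expressed as % of Triton X-100 maximum lysis; IC50 is the concentration giving 50% cytotoxicity.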

Data set [6] in a line: n-Octanol/PBS partition coefficient, logD of the compound at pH 7.4 after 2 hrs by LC-MS/MS analysis. Format: physicochemical. An outline of the steps:
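LogD from partitioning between 10 mM PBS pH 7.4 and n-octanol (1:1).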

A short description of data set [7]: Metabolic stability in CD-1 mouse microsomes assessed as intrinsic clearance at 37 degC by LC-MS/MS analysis. In kind it is ADME, Microsome. Particulars: for microsomal CLint: CD-1, mouse; for Stability: mouse. A digest of the protocol:
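Mouse liver microsomes, mixed gender, at 37 °C for 40 min; propranolol control. Reports t1/2, intrinsic clearance and % intact compound remaining at 40 min.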

In a further data set the target is T1, Insulin-degrading enzyme (Homo sapiens, UniProt P14735).
T1 sequence (P14735 whole entry): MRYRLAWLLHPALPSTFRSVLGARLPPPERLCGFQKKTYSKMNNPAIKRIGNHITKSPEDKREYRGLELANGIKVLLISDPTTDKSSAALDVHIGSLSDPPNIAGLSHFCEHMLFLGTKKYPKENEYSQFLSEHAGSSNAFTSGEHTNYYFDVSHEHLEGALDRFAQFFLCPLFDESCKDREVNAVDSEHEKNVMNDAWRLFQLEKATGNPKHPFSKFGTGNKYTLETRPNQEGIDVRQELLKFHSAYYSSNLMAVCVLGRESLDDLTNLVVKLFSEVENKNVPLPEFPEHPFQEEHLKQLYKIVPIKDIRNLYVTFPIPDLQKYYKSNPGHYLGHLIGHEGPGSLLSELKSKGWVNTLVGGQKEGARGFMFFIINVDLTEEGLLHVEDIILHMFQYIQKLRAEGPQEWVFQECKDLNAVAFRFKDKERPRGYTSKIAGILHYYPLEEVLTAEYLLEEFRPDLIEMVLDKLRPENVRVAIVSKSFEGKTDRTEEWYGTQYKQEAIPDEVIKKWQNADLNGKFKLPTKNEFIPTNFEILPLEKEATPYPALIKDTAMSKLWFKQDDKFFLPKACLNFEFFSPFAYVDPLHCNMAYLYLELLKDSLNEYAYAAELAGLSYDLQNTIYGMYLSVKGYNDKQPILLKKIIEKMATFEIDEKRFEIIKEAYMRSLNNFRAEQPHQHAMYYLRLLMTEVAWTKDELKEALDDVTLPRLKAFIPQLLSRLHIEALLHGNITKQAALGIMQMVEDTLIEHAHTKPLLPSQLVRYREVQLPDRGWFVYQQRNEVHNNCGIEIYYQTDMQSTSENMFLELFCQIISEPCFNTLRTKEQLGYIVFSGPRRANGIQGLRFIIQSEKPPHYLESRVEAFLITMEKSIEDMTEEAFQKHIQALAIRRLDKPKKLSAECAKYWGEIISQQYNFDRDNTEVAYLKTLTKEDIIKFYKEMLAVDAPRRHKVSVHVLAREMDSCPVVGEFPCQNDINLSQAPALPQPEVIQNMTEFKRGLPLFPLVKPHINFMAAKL
Description: Inhibition of recombinant human IDE using ATTO 655-Cys-Lys-Leu-Val-Phe-Phe-Ala-Glu-Asp-Trp as substrate measured after 45 mins by fluorescence assay.

For data set [8], the target named is T2, Endoplasmic reticulum aminopeptidase 1 (Mus musculus) (UniProt Q9EQH2).
T2 sequence (whole entry): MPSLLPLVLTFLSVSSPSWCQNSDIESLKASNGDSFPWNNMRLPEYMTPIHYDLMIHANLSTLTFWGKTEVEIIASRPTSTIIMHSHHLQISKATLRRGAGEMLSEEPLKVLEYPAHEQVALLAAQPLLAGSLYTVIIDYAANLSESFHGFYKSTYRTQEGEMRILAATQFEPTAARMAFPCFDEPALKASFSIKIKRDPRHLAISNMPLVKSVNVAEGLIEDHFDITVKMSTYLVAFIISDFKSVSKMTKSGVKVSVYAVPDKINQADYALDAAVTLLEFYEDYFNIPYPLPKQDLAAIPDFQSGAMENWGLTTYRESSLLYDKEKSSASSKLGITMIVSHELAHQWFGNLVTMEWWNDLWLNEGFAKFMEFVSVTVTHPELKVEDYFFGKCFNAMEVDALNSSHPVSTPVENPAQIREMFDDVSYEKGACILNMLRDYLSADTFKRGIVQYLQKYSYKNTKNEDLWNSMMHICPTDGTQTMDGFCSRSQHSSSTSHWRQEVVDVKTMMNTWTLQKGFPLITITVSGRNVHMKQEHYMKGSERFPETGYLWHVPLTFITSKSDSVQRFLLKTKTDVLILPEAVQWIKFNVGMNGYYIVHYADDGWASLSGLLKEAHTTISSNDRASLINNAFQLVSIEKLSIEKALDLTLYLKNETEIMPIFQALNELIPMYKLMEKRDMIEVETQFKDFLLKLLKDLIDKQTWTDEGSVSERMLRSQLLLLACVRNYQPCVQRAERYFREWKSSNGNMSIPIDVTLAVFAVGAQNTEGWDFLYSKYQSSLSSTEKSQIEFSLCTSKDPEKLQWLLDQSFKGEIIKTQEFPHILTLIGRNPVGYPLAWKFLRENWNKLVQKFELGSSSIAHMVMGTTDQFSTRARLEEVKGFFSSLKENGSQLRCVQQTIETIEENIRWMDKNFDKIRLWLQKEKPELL
In words: Inhibition of recombinant mouse ERAAP using fluorogenic substrate H-Leu-AMC at 100 uM relative to control. An outline of the steps: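 Mouse ERAAP, H-Leu-AMC substrate; undisclosed in-house control inhibitor. Percent inhibition at 100 μM, one experiment in duplicate.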

Molecules are shown by their SMILES. Where only a bound is given, the exact number is not on record here.

In the case of `O=C(O)[C@H](CCn1c(-c2ccccc2)n[nH]c1=S)N(Cc1c[nH]cn1)Cc1c[nH]cn1`, the inhibitory constant (Ki) (in general, a dissociation constant, usually derived from enzyme kinetics or from competition with a known ligand) in data set [1] was determined as 0.21 µM; in [2], 6.2 µM. In addition, the values for the MIC in the data set on Klebsiella pneumoniae [3] and with Klebsiella pneumoniae [4] were 0.06 µg/mL and 0.03 µg/mL, respectively. Moreover, in [5], the CC50 (as a rule, the concentration that lowers cell viability or growth by half) at 24 h is above 250 µM. Further, the logD (commonly the decadic logarithm of the distribution of all forms, ionised or not, between an organic phase and buffer at a given pH) at 2 h in data set [6] is -2.2. Besides, in data set [7], the microsomal CLint – broadly, the capacity of the preparation to metabolise the compound, expressed as a volume cleared per time – is 10.6 µL/min/mg. Besides, the IC50 (in general, the concentration needed to halve the response being measured) on Insulin-degrading enzyme worked out at 17 µM. For the same compound, the inhibition (commonly the share of the control response that was lost under treatment) in data set [8] came to 51%.
As for `O=C(O)[C@H](CCCn1c(-c2ccccc2)n[nH]c1=S)N(Cc1ccccn1)Cc1ccccn1`, the Ki in [1] amounted to 0.96 µM. The MIC – broadly, the least concentration at which growth counts as inhibited – came to 0.06 µg/mL in the data set on Klebsiella pneumoniae [3] and 0.03 µg/mL with Klebsiella pneumoniae [4]. Moreover, in data set [6], the logD at 2 h was 0.243. The microsomal CLint in data set [7] was 16.5 µL/min/mg. For the same compound, the IC50 on Insulin-degrading enzyme stood at 41 µM. For the same compound, in [8], the inhibition worked out at 13%.
`Cc1[nH]cnc1CN(Cc1c[nH]cn1)[C@@H](CCCn1c(-c2ccccc2)n[nH]c1=S)C(=O)O`: the Ki in data set [1] was 0.35 µM; in data set [2] it was 4.5 µM. Moreover, the MIC with Klebsiella pneumoniae [3] was 0.06 µg/mL; in the data set on Klebsiella pneumoniae [4], 0.03 µg/mL. For the same compound, the CC50 at 24 h in [5] came out at 105 µM. For the same compound, the logD at 2 h in [6] was -1.93. The microsomal CLint in data set [7] stood at 5.5 µL/min/mg. In addition, the IC50 at Insulin-degrading enzyme amounted to 35 µM. In addition, the inhibition in [8] stood at 42%.
Regarding `O=C(O)[C@H](CCCn1c(-c2ccccc2)n[nH]c1=S)N(Cc1c[nH]cn1)Cc1c[nH]cn1`, the Ki in data set [1] is 0.41 µM. Also, the MIC with Klebsiella pneumoniae [3] and in the data set with Klebsiella pneumoniae [4] was 0.03 µg/mL throughout. In addition, the CC50 at 24 h in data set [5] was above 250 µM. Also, the logD at 2 h in [6] was -2.12. For the same compound, the Stability entry in [7] is “Stable”. In addition, the IC50 on Insulin-degrading enzyme was determined as 20 µM. Moreover, the inhibition in [8] worked out at 51%.
For `O=C(O)[C@H](CCCn1c(-c2ccc3ccccc3c2)n[nH]c1=S)N(Cc1c[nH]cn1)Cc1c[nH]cn1`, the Ki amounted to 0.11 µM in [1] and 4.7 µM in data set [2]. Further, the MIC in the data set on Klebsiella pneumoniae [3] and in the data set on Klebsiella pneumoniae [4] was 0.03 µg/mL each time. The compound also yielded a logD at 2 h in data set [6] of -0.823. For the same compound, the Stability result in data set [7] is given as “Stable”. In addition, the half-inhibitory concentration (IC50) on Insulin-degrading enzyme was determined as 9.1 µM. Also, the inhibition in [8] came out at 63%.
